Assay results published in ChEMBL document CHEMBL4602706, “Natural Product Evodiamine with Borate Trigger Unit: Discovery of Potent Antitumor Agents against Colon Cancer” (ACS Med Chem Lett, 2020).
Active and inactive are the calls of the source. The calls are words filed in the database; no cut-off is given here.

What was measured:
[1] = Toxicity in nude mouse xenografted with human HCT116 cells assessed as change in body weight at 0.5 mg/kg, ip qd measured every two days for 21 days; type: organism-based, HCT-116; settings: in vivo, 504 h
HCT-116 [2] = assay: Antitumour activity against human HCT116 cells xenografted in nude mouse assessed as tumour growth inhibition at 0.5 mg/kg, ip qd measured every two days for 21 days by caliper method relative to control; type: functional; settings: HCT-116, ip, read-out: TGI
[3] = Drug metabolism in PBS buffer assessed as H2O2-mediated 3-Fluoro-10-hydroxy-14-methyl-8,13,13b,14-tetrahydro-7H-indolo[2',3':3,4]pyrido[2,1-b]quinazolin-5-one release rate at pH 7.4 incubated for 8 hrs in presence of 0.05 mM H2O2 by HPLC analysis; type: physicochemical; settings: pH 7.4, 8 h
Outline: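 Release of the parent compound after treatment with H2O2 at varied concentrations, including 0.05 mM, in PBS pH 7.4. Analysed by HPLC.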

HCT-116 [4] = assay: Antitumour activity against human HCT116 cells xenografted in nude mouse assessed as tumour growth inhibition at 10 mg/kg, ip bid measured every two days for 21 days by caliper method relative to control; type: functional; settings: HCT-116, ip, read-out: TGI
Outline: (§1)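 HCT116 xenograft in mice. Dosing 10 mg/kg intraperitoneally over 21 consecutive days; tumour growth inhibition and body weight followed. Mean ± SEM, Student's t test versus vehicle group.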

[5] = Toxicity in nude mouse xenografted with human HCT116 cells assessed as change in body weight at 10 mg/kg, ip bid measured every two days for 21 days; type: organism-based, HCT-116; settings: in vivo, 504 h; outline: as §1
HCT-116 [6] = assay: Induction of apoptosis in human HCT116 cells assessed as apoptotic cells at 0.05 uM incubated for 48 hrs by AnnexinV-FITC/PI staining based flow cytometric analysis (reference value: 6.25 to 8.23%); type: functional
Outline: (§2)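 HCT116 cells exposed to 0.05, 0.2 or 0.4 μM for 48 h. Apoptotic cells quantified by flow cytometry, n = 3.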

[7] = target: T1, DNA topoisomerase II (Homo sapiens) (UniProt P11388+Q02880); assay: Inhibition of Top2 (unknown origin) at 50 uM using supercoiled pBR322 plasmid DNA as substrate incubated for 30 mins by PI staining based agarose gel electrophoresis analysis; type: protein assay
HCT-116 [8] = assay: Induction of cell cycle arrest in human HCT116 cells assessed as accumulation at G2 phase at 0.4 uM incubated for 24 hrs by propidium iodide staining based flow cytometry (reference value: 18.51 to 20.82%); type: functional
[9] = target: T2, DNA topoisomerase 1 (Homo sapiens) (UniProt P11387); assay: Inhibition of Top1 (unknown origin) at 83.3 uM using supercoiled pBR322 plasmid DNA as substrate incubated for 15 mins by PI staining based agarose gel electrophoresis analysis
T2 sequence (whole entry): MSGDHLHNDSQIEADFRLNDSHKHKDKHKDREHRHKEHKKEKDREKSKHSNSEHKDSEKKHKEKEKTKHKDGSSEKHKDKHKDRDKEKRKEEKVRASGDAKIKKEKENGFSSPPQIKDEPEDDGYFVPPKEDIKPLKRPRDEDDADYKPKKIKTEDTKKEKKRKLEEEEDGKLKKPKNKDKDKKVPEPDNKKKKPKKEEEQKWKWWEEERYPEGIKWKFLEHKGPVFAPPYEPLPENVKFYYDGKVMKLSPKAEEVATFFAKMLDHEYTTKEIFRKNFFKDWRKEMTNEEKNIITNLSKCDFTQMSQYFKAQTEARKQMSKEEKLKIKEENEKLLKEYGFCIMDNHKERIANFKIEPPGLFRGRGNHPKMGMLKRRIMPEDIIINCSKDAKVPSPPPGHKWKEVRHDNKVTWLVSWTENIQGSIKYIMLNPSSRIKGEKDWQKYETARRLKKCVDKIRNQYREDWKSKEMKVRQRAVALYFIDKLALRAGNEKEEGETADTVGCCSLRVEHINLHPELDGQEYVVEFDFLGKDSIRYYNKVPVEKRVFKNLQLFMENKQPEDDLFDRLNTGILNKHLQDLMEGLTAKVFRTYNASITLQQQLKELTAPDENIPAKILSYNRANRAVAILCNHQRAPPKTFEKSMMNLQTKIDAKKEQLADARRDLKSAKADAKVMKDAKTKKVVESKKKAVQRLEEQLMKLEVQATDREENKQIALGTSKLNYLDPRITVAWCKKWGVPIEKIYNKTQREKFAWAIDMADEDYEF

[10] = Drug metabolism in human HCT116 cells assessed as 3-Fluoro-10-hydroxy-14-methyl-8,13,13b,14-tetrahydro-7H-indolo[2',3':3,4]pyrido[2,1-b]quinazolin-5-one release by measuring parent compound retention time incubated for 8 hrs by UPLC-QTOF/MS analysis; type: ADME, cell-based; settings: hct-116, 8 h
Outline: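 Compounds incubated with HCT116 cells; culture media analysed by HPLC after 8, 48 and 72 h. Relative release rate taken from relative peak areas; parent and product identified by retention time.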

HCT-116 [11] = assay: Induction of apoptosis in human HCT116 cells assessed as apoptotic cells at 0.2 uM incubated for 48 hrs by AnnexinV-FITC/PI staining based flow cytometric analysis (reference value: 6.25 to 8.23%); type: functional; outline: as §2
[12] = target: T2, DNA topoisomerase 1 (Homo sapiens); assay: Inhibition of Top1 (unknown origin) at 125 uM using supercoiled pBR322 plasmid DNA as substrate incubated for 15 mins by PI staining based agarose gel electrophoresis analysis
Outline: (§3)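 Top1 inhibition tested at 500, 250 and 125 μM, and over 27.9 to 250 μM for selected compounds.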

[13] = target: T2, DNA topoisomerase 1 (Homo sapiens); assay: Inhibition of Top1 (unknown origin) at 500 uM using supercoiled pBR322 plasmid DNA as substrate incubated for 15 mins by PI staining based agarose gel electrophoresis analysis; outline: as §3
HCT-116 [14] = assay: Induction of cell cycle arrest in human HCT116 cells assessed as accumulation at G1 phase at 0.2 uM incubated for 24 hrs by propidium iodide staining based flow cytometry (reference value: 38.49 to 51.18%); type: functional
HCT-116 [15] = assay: Antiproliferative activity against human HCT116 cells incubated for 72 hrs by CCK8 assay; type: functional, cell-based; settings: Homo sapiens, HCT-116, 72 h; read-out: IC50
Outline: (§4)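 HCT116, MCF-7 and A549 human cancer cell lines; antiproliferative activity read out by CCK8 assay. Evodiamine derivatives and camptothecin served as positive controls.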

HCT-116 [16] = assay: Induction of cell cycle arrest in human HCT116 cells assessed as accumulation at G1 phase at 0.4 uM incubated for 24 hrs by propidium iodide staining based flow cytometry (reference value: 38.49 to 51.18%); type: functional
HCT-116 [17] = assay: Induction of cell cycle arrest in human HCT116 cells assessed as accumulation at G2 phase at 0.2 uM incubated for 24 hrs by propidium iodide staining based flow cytometry (reference value: 18.51 to 20.82%); type: functional
HCT-116 [18] = assay: Induction of cell cycle arrest in human HCT116 cells assessed as accumulation at G1 phase at 0.05 uM incubated for 24 hrs by propidium iodide staining based flow cytometry (reference value: 38.49 to 51.18%); type: functional
A549 = assay: Antiproliferative activity against human A549 cells incubated for 72 hrs by CCK8 assay; type: functional, cell-based; settings: Homo sapiens, A549, 72 h; read-out: IC50; outline: as §4
HCT-116 [19] = assay: Induction of apoptosis in human HCT116 cells assessed as apoptotic cells at 0.4 uM incubated for 48 hrs by AnnexinV-FITC/PI staining based flow cytometric analysis (reference value: 6.25 to 8.23%); type: functional; outline: as §2
[20] = Drug metabolism in human HCT116 cells assessed as 3-Fluoro-10-hydroxy-14-methyl-8,13,13b,14-tetrahydro-7H-indolo[2',3':3,4]pyrido[2,1-b]quinazolin-5-one release at 0.2 mM by UPLC-QTOF/MS analysis relative to control; type: ADME, cell-based; settings: hct-116, 200 µM, TDE = time-dependent effect
MCF7 = assay: Antiproliferative activity against human MCF7 cells incubated for 72 hrs by CCK8 assay; type: functional, cell-based; settings: Homo sapiens, MCF7, 72 h; read-out: IC50; outline: as §4
HCT-116 [21] = assay: Induction of apoptosis in human HCT116 cells incubated for 48 hrs by AnnexinV-FITC/PI staining based flow cytometric analysis; type: functional, cell-based
HCT-116 [22] = assay: Induction of cell cycle arrest in human HCT116 cells assessed as accumulation at S phase at 0.2 uM incubated for 24 hrs by propidium iodide staining based flow cytometry (reference value: 30.31 to 40.69%); type: functional
HCT-116 [23] = assay: Induction of cell cycle arrest in human HCT116 cells assessed as accumulation at S phase at 0.4 uM incubated for 24 hrs by propidium iodide staining based flow cytometry (reference value: 30.31 to 40.69%); type: functional
HCT-116 [24] = assay: Induction of cell cycle arrest in human HCT116 cells assessed as accumulation at G2 phase at 0.05 uM incubated for 24 hrs by propidium iodide staining based flow cytometry (reference value: 18.51 to 20.82%); type: functional
HCT-116 [25] = assay: Induction of cell cycle arrest in human HCT116 cells assessed as accumulation at S phase at 0.05 uM incubated for 24 hrs by propidium iodide staining based flow cytometry (reference value: 30.31 to 40.69%); type: functional
[26] = Metabolic stability in mouse liver microsomes assessed as half life at 1 uM preincubated with compound followed by NADPH addition measured upto 45 mins by LC-MS/MS analysis; type: ADME, Microsome
Outline: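 In vitro stability in liver microsomes; terminal half-life determined.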

[27] = target: T1, DNA topoisomerase II (Homo sapiens); assay: Inhibition of Top2 (unknown origin) using supercoiled pBR322 plasmid as substrate incubated for 30 mins by PI staining based agarose gel electrophoresis analysis; type: protein assay

Which results are given for `CC[C@@]1(O)C(=O)OCc2c1cc1n(c2=O)Cc2cc3c(CN(C)C)c(O)ccc3nc2-1` [TOPOTECAN]?
Activity [1]: Toxic; inhibition in vivo at 0.5 mg/kg (HCT-116 [2]): 68.8%

What does the source list for `CN1c2ccc(F)cc2C(=O)N2CCc3c([nH]c4ccc(OC(=O)OCc5ccc(B6OC(C)(C)C(C)(C)O6)cc5)cc34)C21` (centres undefined)?
Drug metabolism [3]: Dose-dependent effect; inhibition in vivo at 10 mg/kg (HCT-116 [4]): 64.4%; Activity [5]: Non-Toxic; Activity (HCT-116 [6]): 41.28 - 42.28%; inhibition [7]: Active; Activity (HCT-116 [8]): 56.25%; inhibition [9]: Active; Retention_time [10]: 11.4 min; Activity (HCT-116 [11]): 55.64%; inhibition [12]: Active; inhibition [13]: Active; Activity (HCT-116 [14]): 8.82%; IC50 (HCT-116 [15]): 16 nM; Activity (HCT-116 [16]): 4.95%; Activity (HCT-116 [17]): 45.49%; Activity (HCT-116 [18]): 34.32%; IC50 (A549): 37 nM; Activity (HCT-116 [19]): 61.73%; Drug metabolism [20]: Tde; IC50 (MCF7): 33 nM; Activity (HCT-116 [21]): Dose-dependent effect; Activity (HCT-116 [22]): 45.69%; Activity (HCT-116 [23]): 38.8%; Activity (HCT-116 [24]): 26.88%; Activity (HCT-116 [25]): 38.8%; half-life at 1 µM [26]: 8.36 min; inhibition [27]: Active
